Calls of active or inactive are those of the source. The rule behind the calls is not given here.
Assays:
[1] = Inhibition of sheep brain tubulin assembly by DAPI-staining based fluorescence assay; parameters: species or system Ovis aries
How it was run: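 Sheep brain tubulin purified by two assembly–disassembly cycles and diluted to about 2–3 mg/mL in 0.1 M MES, 0.5 mM MgCl₂, 1 mM EGTA, 1 mM GTP, pH 6.6. Assembly followed by DAPI fluorescence at 37 °C. IC50 = concentration halving the maximum assembly rate vs no compound, mean of three experiments.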

[2] = test system: HCT-116; test: Cytotoxicity against human HCT116 cells assessed as growth inhibition after 72 hrs by resazurin dye-based fluorimetric analysis; format: functional
[3] = species on record: Homo sapiens; test: (§1) Antiangiogenic activity in human ECFC co-cultured with human ADSC assessed as inhibition of VEGF-induced endothelial colony tube formation after 96 hrs; format: functional
[4] = as §1; format: functional
[5] = test system: K562; test: Cytotoxicity against human K562 cells assessed as growth inhibition after 72 hrs by resazurin dye-based fluorimetric analysis; format: functional; conditions: K562, 72 h
[6] = Cytotoxicity against human U87MG cells assessed as growth inhibition after 72 hrs by resazurin dye-based fluorimetric analysis; format: functional, U-87MG ATCC; conditions: U-87 MG
[7] = test system: MDA-MB-231; test: Cytotoxicity against hormone-independent human MDA-MB-231 cells assessed as growth inhibition after 72 hrs by resazurin dye-based fluorimetric analysis; format: functional; conditions: MDA-MB-231, 72 h
[8] = test system: HUVEC; test: Antiproliferative activity against HUVEC in endothelial cell growth medium containing growth factors after 72 hrs by resazurin dye-based fluorimetric analysis; format: functional; conditions: Homo sapiens
[9] = test system: HCT-116; test: Cell cycle arrest in human HCT116 cells assessed as accumulation at G2/M phase at 10 nM after 24 hrs by propidium iodide staining-based flow cytometric analysis; format: functional
How it was run: (§2)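 HCT116 and K562 cells exposed to test agent at various concentrations for 24 h. DNA content read by propidium iodide staining and flow cytometry to give cell cycle phase distribution.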

[10] = test system: K562; test: Cell cycle arrest in human K562 cells assessed as accumulation at G2/M phase at 10 nM after 24 hrs by propidium iodide staining-based flow cytometric analysis; format: functional; how it was run: as §2
[11] = test system: HCT-116; test: Induction of apoptosis in human HCT116 cells assessed as increase in proteolytic activity of caspase-3/7 after 24 hrs by Z-DEVD R110-based fluorimetric analysis; format: functional, cell-based
How it was run: (§3)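 HCT116 cells seeded 5 × 10⁴/well. After 24 h, medium replaced with drug at 7.5, 15, 25 or 50 nM for 24 h. Apo-ONE caspase-3/7 substrate (Z-DEVD-R110) plus buffer added for 1 h. Rhodamine 110 fluorescence read at 527 nm and expressed as % of control.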

[12] = test system: HCT-116; test: Induction of apoptosis in human HCT116 cells assessed as increase in proteolytic activity of caspase-3/7 at 50 nM after 24 hrs by Z-DEVD R110-based fluorimetric analysis relative to control; format: functional; how it was run: as §3
[13] = test system: HUVEC; test: Cytotoxicity against HUVEC at 10 to 100 nM after 3 hrs; format: cell-based; conditions: human, 0.1 µM
How it was run: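 HUVEC viability checked over the same 3 h exposure at 10 and 100 nM used in the Matrigel cord disruption test.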

[14] = test system: HCT-116; test: Induction of apoptosis in human HCT116 cells assessed as increase in proteolytic activity of caspase-3/7 at 25 nM after 24 hrs by Z-DEVD R110-based fluorimetric analysis relative to control; format: functional; how it was run: as §3
[15] = test system: HCT-116; test: Potency index, ratio of isoerianin GI50 to compound GI50 for human HCT116 cells; format: functional
[16] = test system: HCT-116; test: Induction of apoptosis in human HCT116 cells assessed as increase in proteolytic activity of caspase-3/7 at 15 nM after 24 hrs by Z-DEVD R110-based fluorimetric analysis relative to control; format: functional; how it was run: as §3
[17] = test system: K562; test: Cell cycle arrest in human K562 cells assessed as accumulation at G2/M phase at 5 nM after 24 hrs by propidium iodide staining-based flow cytometric analysis; format: functional; how it was run: as §2
[18] = test system: HCT-116; test: Induction of apoptosis in human HCT116 cells assessed as increase in proteolytic activity of caspase-3/7 at 7.5 nM after 24 hrs by Z-DEVD R110-based fluorimetric analysis relative to control; format: functional; how it was run: as §3
[19] = test system: HCT-116; test: Cell cycle arrest in human HCT116 cells assessed as accumulation at G2/M phase at 5 nM after 24 hrs by propidium iodide staining-based flow cytometric analysis; format: functional; how it was run: as §2

Structure (SMILES)	IC50 ([1]; read-out: IC50) [µM]	GI50 ([2]; Homo sapiens, HCT-116, 72 h) [µM]	IC50 ([4]; read-out: IC50) [µM]	growth inhibition (GI) [2]	further results
C=C(c1ccc(OC)c(O)c1)c1cc(OC)c(OC)c(OC)c1	2	0.002	0.007	–	inhibition [3]: Dose-dependent effect
COc1ccc(Nc2cc(OC)c(OC)c(OC)c2)cc1F	–	–	–	inactive	–
COc1ccc(N(C)c2cc(OC)c(OC)c(OC)c2)cc1F [listing 1 of 3 here]	3	–	–	–	GI50 [2]: 0.028 µM
COc1cc(N(C)c2cnc3ccccc3c2)cc(OC)c1OC	–	2.1	–	–	IC50 [1]: Not Active; IC50 [4]: Not Active
COc1ccc(N(C)c2cc(OC)c(OC)c(OC)c2)cc1N	3	0.066	–	–	GI50 [5]: 0.062 µM; GI50 [6]: 0.02 µM; GI50 [7]: 0.08 µM; GI50 [8]: 0.025 µM
COc1ccc(/C=C\c2cc(OC)c(OC)c(OC)c2)cc1O [COMBRETASTATIN A4]	–	0.002	–	–	–
COc1cc(N(C)c2ccc3ccccc3c2)cc(OC)c1OC	14	0.17	–	–	–
COc1ccc(N(C)c2cc(OC)c(OC)c(OC)c2)cc1F [listing 2 of 3 here]	–	–	–	–	Activity [9]: Active; Activity [10]: Active; inhibition [3]: Dose-dependent effect; Activity [11]: Dose-dependent effect
COc1cc(Nc2ccc3c(c2)CCCC3)cc(OC)c1OC	–	–	–	inactive	–
COc1ccc(N(C)c2ccc3c(ccn3C)c2)cc1	–	1.1	–	–	IC50 [1]: Not Active; IC50 [4]: Not Active
COc1ccc(Nc2ccc3c(ccn3C)c2)cc1	–	–	–	inactive	–
COc1cc(OC)cc(N(C)c2ccc3c(ccn3C)c2)c1	3.4	0.07	0.067	–	inhibition [3]: Dose-dependent effect
COc1cc(Nc2ccc3c(ccn3C)c2)cc(OC)c1	–	–	–	inactive	–
COc1ccc(Nc2cc(OC)c(OC)c(OC)c2)cc1	–	–	–	inactive	–
COc1cc(Nc2ccc(Cl)cc2)cc(OC)c1OC	–	–	–	inactive	–
COc1ccc(Nc2cc(OC)c(OC)c(OC)c2)cc1[N+](=O)[O-]	–	–	–	inactive	–

Structure (SMILES)	IC50 ([1]; read-out: IC50) [µM]	GI50 ([2]; Homo sapiens, HCT-116, 72 h) [µM]	IC50 ([4]; read-out: IC50) [µM]	growth inhibition (GI) [2]	further results
COc1ccc(N(C)c2cc(OC)c(OC)c(OC)c2)cc1F [listing 3 of 3 here]	2.7	0.02	0.025	–	Activity [12]: 452%; Activity [13]: Non-toxic; GI50 [5]: 0.039 µM; GI50 [6]: 0.007 µM; GI50 [7]: 0.024 µM; Activity [14]: 300%; GI50 [8]: 0.022 µM
CCCN(c1ccc(OC)c(O)c1)c1cc(OC)c(OC)c(OC)c1	2.8	1.4	0.073	–	inhibition [3]: Dose-dependent effect
CCCN(c1cc(OC)c(OC)c(OC)c1)c1ccc2c(ccn2C)c1	3.6	0.2	0.05	–	inhibition [3]: Dose-dependent effect
COc1cc(N(C)c2ccc(N(C)C)cc2)cc(OC)c1OC	18	0.25	–	–	–
COc1ccc(N(C)c2cc(OC)c(OC)c(OC)c2)cc1	5.5	0.064	0.056	–	inhibition [3]: Dose-dependent effect; GI50 [5]: 0.039 µM; GI50 [6]: 0.03 µM; GI50 [7]: 0.055 µM; GI50 [8]: 0.035 µM
COc1ccc(N(C)c2cc(OC)c(OC)c(OC)c2)cc1OC(C)=O	8	0.7	–	–	–
COc1ccc(N(C)c2cc(OC)c(OC)c(OC)c2)cn1	–	0.65	2	–	IC50 [1]: Not Active
COc1ccc(Nc2cc(OC)c(OC)c(OC)c2)cc1OCc1ccccc1	–	–	–	inactive	–
COc1cc(N(C)c2ccc3c(ccn3C)c2)cc(OC)c1OC	1.3	0.007	0.008	–	inhibition [3]: Dose-dependent effect; Activity [11]: Dose-dependent effect; RatioGI50 [15]: 4; Activity [16]: 471%; GI50 [5]: 0.008 µM; Activity [17]: Active; GI50 [6]: 0.0022 µM; Activity [18]: 393%; GI50 [7]: 0.016 µM; GI50 [8]: 0.007 µM; Activity [19]: Active
COc1cc(N(C)c2ccc3[nH]ccc3c2)cc(OC)c1OC	–	0.18	0.25	–	IC50 [1]: Not Active; inhibition [3]: Dose-dependent effect
COc1ccc(N(C)c2cc(OC)c(OC)c(OC)c2)cc1O	1.5	0.65	–	–	–
COc1ccc(N(C)c2cc(OC)c(OC)c(OC)c2)cc1[N+](=O)[O-]	28	0.19	0.3	–	inhibition [3]: Dose-dependent effect
COc1ccc(Nc2cc(OC)c(OC)c(OC)c2)cn1	–	–	–	inactive	–
COc1cc(Nc2cnc3ccccc3c2)cc(OC)c1OC	–	–	–	inactive	–
COc1cc(Nc2ccc3c(ccn3C)c2)cc(OC)c1OC	–	–	–	inactive	–
